Like-named read-outs stand apart in the source and are kept apart here.
What was measured:
hERG = hERG (Homo sapiens, UniProt Q12809); experiment: Standard hERG test for cardiotoxicity
HIVIIIB = experiment: Cell-to-cell virus transmission assay in CEM-SS cells; type: cell-based, HIV-1
Pharmacokinetics in rats = type: in vivo; details: male, Sprague-Dawley, rat, plasma, po, 1000 mg/kg
Method in brief: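 Male Sprague-Dawley rats, n = 3 per route. Prodrug given as IV bolus (50 mg/kg, 12.5 mg/mL in 5% DMSO/50% PEG300 in saline) or PO (1000 mg/kg, […] in 2% CMC suspension). Blood sampled over 24 h into sodium fluoride plus citric acid, kept on wet ice <10 min, then centrifuged at 4 °C. Plasma stored at −80 °C; prodrug and active metabolite quantified by UPLC-MS/MS (prodrug LLOQ 0.10 ng/mL).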

[1] = system: drug-resistant HIV-1 strains; experiment: Antiviral activity against drug-resistant HIV-1 strains in MT-4; type: cell-based; details: MT-4
[2] = system: HIV attachment to HeLa-CD4-LTR-β-gal cells; experiment: Attachment inhibition assay; type: cell-based, HIV-1; details: Human immunodeficiency virus 1, read-out: Attachment inhibition EC50 ± SD
[3] = system: IIIB strain of HIV-1 in CEM-SS cells; experiment: Combination drug interaction evaluation; type: cell-based
Method in brief: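 CEM-SS cells infected with HIV-1 IIIB; inhibition of cytopathic effect measured for the test compound in two-drug combinations with known anti-HIV agents. Efficacy and toxicity analysed by Prichard–Shipman MacSynergy II. Expected additive inhibition computed from each agent's single-agent dose–response; inhibition above expected at each concentration calculated at 95%, 99% and 99.9% confidence. −99 to −51 μM2% scored antagonistic; <−100 highly antagonistic.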

HIV-1 integrase = HIV-1 integrase (Human immunodeficiency virus type 1 group M subtype B, UniProt P04585); experiment: HIV-1 integrase inhibition assay; type: biochemical
HIV strain 92US727 = experiment: Cell-to-cell virus transmission assay in fresh human PBMCs; type: cell-based, HIV-1
Method in brief: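 HIV-infected fresh human PBMCs treated 3 days with six concentrations of test compound. Passaged every 3 days for three passages at fixed compound concentration; 80% of culture volume replaced with fresh compound-containing medium and uninfected cells. Cell-free supernatants collected on sub-culture days for RT activity and extracellular p24 antigen. TCID50 per passage by endpoint dilution.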

HIV-1IIIB [4] = experiment: Drug-resistant virus selection by serial dose escalation; type: cell-based; details: fourteen passages, CEM-SS cells
HIV-1IIIB [5] = experiment: Antiviral activity with added serum proteins in CEM-SS cells; type: cell-based
[6] = system: drug resistant clinical HIV isolates; experiment: Antiviral activity against drug-resistant HIV-1 in PBMCs; type: cell-based; details: Human immunodeficiency virus 1, PBMC
in vitro = details: human, CC50 (cytotoxic concentration), fresh human PBMCs
[7] = system: clinical HIV-1 subtype B virus 92US723; experiment: Antiviral activity with added serum proteins in fresh human PBMCs; type: cell-based; details: 50% human serum, AAGP or HSA vs medium only
HIV-1 protease = HIV-1 protease (Human immunodeficiency virus type 1 group M subtype B, UniProt P04585); experiment: HIV-1 protease inhibition assay; type: biochemical
MT-4 cells = experiment: Toxicity to MT-4 cells; type: cell-based; details: all assays
SARS corona virus = experiment: organism not typed; type: cell-based
[8] = system: HL2/3 cells expressing HIV-1 gp120 and gp41 fusing with HeLa-CD4-LTR-β-gal cells; experiment: Fusion inhibition assay; type: cell-based; details: Human immunodeficiency virus 1, HL2/3, read-out: Fusion inhibition EC50 ± SD
Method in brief: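 HeLa-CD4-LTR-β-Gal cells incubated with test compound for 1 h at 37°C/5% CO2, then co-cultured 48 h with HL2/3 cells. Cells lysed and β-galactosidase expression measured by chemiluminescent Gal-Screen.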

cytochrome P450 enzymes = experiment: Inhibition of cytochrome P450 enzymes; type: in vitro ADME
wild type HIV-1 RT = wild type HIV-1 RT (Human immunodeficiency virus type 1 group M subtype B, UniProt P04585); experiment: Biochemical RT inhibition assay

hERG, sequence (Q12809 whole entry): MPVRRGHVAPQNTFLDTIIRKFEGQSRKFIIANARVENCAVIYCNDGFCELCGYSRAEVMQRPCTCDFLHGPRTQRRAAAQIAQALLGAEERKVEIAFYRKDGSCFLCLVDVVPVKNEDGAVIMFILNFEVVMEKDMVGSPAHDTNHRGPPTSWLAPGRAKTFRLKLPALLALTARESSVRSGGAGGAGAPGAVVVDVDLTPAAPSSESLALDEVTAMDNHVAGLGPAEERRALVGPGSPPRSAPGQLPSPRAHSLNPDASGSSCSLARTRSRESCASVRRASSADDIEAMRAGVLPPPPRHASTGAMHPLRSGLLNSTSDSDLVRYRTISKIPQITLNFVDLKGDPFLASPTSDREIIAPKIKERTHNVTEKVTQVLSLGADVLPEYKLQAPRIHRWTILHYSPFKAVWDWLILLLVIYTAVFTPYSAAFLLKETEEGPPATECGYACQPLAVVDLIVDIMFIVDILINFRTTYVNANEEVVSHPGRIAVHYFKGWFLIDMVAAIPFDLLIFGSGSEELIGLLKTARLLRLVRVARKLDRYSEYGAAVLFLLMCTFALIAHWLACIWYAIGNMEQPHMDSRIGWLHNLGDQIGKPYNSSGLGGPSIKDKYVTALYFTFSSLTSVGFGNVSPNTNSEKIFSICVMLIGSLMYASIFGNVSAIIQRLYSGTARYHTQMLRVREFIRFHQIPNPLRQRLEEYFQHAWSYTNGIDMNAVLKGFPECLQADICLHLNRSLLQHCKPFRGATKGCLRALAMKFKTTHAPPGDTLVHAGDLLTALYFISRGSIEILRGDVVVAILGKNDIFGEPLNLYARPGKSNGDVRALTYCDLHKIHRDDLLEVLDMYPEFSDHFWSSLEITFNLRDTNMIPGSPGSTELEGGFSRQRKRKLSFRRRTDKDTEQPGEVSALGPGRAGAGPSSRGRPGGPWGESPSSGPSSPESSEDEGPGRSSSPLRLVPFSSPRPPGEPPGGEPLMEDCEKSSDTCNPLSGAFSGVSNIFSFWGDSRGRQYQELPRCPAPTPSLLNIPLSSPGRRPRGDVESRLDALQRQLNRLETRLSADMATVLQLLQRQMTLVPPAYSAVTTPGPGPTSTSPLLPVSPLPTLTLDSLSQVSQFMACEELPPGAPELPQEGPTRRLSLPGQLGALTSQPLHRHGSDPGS

NC(=O)CCNC(=O)c1ccccc1S [MDH-1-38, N-(3-amino-3-oxopropyl)-2-mercaptobenzamide]
hERG test for cardiotoxicity (hERG): negative | RT (HIVIIIB; Passage 1, 2 μM): 22 cpm | TCID50/mL (HIVIIIB; Passage 1, 2 μM): 0 TCID50/mL | p24 (HIVIIIB; Passage 1, 2 μM): 619 pg/mL | RT (HIVIIIB; Passage 2, 2 μM): 185 cpm | TCID50/mL (HIVIIIB; Passage 2, 2 μM): 2.46 × 10^5 TCID50/mL | p24 (HIVIIIB; Passage 2, 2 μM): 28,255 pg/mL | RT (HIVIIIB; Passage 3, 2 μM): 2820 cpm | TCID50/mL (HIVIIIB; Passage 3, 2 μM): 2.41 × 10^4 TCID50/mL | p24 (HIVIIIB; Passage 3, 2 μM): 394,996 pg/mL | bioavailability (Pharmacokinetics in rats): 64% | EC50 ([1]; Human immunodeficiency virus 1, read-out: Mean EC50 ± SD, AZT- and NNRTI-resistant, RT 4xAZT/L100I): 3.59 ± 1.25 µM | EC50 ([1]; Human immunodeficiency virus 1, read-out: Mean EC50 ± SD, AZT- and NNRTI-resistant, RT 4xAZT/Y181C): 4.87 ± 0.22 µM | EC50 ([1]; Human immunodeficiency virus 1, read-out: Mean EC50 ± SD, AZT-resistant, RT 4xAZT (D67N/K70R/T215Y/K219Q)): 3.31 ± 2.2 µM | EC50 ([1]; Human immunodeficiency virus 1, read-out: Mean EC50 ± SD, Atazanavir-resistant, PR I50L): 0.82 ± 0.37 µM | EC50 ([1]; Human immunodeficiency virus 1, read-out: Mean EC50 ± SD, Didanosine-resistant, RT L74V): 3.93 ± 2.33 µM | EC50 ([1]; Human immunodeficiency virus 1, read-out: Mean EC50 ± SD, Enfuviritide-resistant, Env V38A/N126K): 7.09 ± 0.03 µM | EC50 ([1]; Human immunodeficiency virus 1, read-out: Mean EC50 ± SD, Indinavir-, Ritonavir-resistant, PR I84V): 2.54 ± 0.93 µM | EC50 ([1]; Human immunodeficiency virus 1, read-out: Mean EC50 ± SD, Indinavir-, Ritonavir-resistant, PR V82A): 10.3 ± 5.34 µM | EC50 ([1]; Human immunodeficiency virus 1, read-out: Mean EC50 ± SD, Indinavir-, Ritonavir-resistant, PR V82F/I84V): 4.1 ± 0.47 µM | EC50 ([1]; Human immunodeficiency virus 1, read-out: Mean EC50 ± SD, Lamivudine-resistant, RT M184V): 2.7 ± 1.52 µM | EC50 ([1]; Human immunodeficiency virus 1, read-out: Mean EC50 ± SD, NNRTI-resistant, RT K103N/Y181C): 8.03 ± 1.45 µM | EC50 ([1]; Human immunodeficiency virus 1, read-out: Mean EC50 ± SD, NNRTI-resistant, RT K103N): 3.97 ± 1.31 µM | EC50 ([1]; Human immunodeficiency virus 1, read-out: Mean EC50 ± SD, NNRTI-resistant, RT L100I): 1.22 ± 0.01 µM | EC50 ([1]; Human immunodeficiency virus 1, read-out: Mean EC50 ± SD, NNRTI-resistant, RT V106A): 2.74 ± 2.17 µM | EC50 ([1]; Human immunodeficiency virus 1, read-out: Mean EC50 ± SD, NNRTI-resistant, RT V108I): 3.84 ± 1.6 µM | EC50 ([1]; Human immunodeficiency virus 1, read-out: Mean EC50 ± SD, NNRTI-resistant, RT V179D): 3.57 ± 1.81 µM | EC50 ([1]; Human immunodeficiency virus 1, read-out: Mean EC50 ± SD, NNRTI-resistant, RT Y181C): 3.99 ± 1.59 µM | EC50 ([1]; Human immunodeficiency virus 1, read-out: Mean EC50 ± SD, NNRTI-resistant, RT Y188C): 3.37 ± 2.15 µM | EC50 ([1]; Human immunodeficiency virus 1, read-out: Mean EC50 ± SD, Raltegravir-resistant, IN Q148H/G140S): 3.39 ± 2.15 µM | EC50 ([1]; Human immunodeficiency virus 1, read-out: Mean EC50 ± SD, Saquinavir-resistant, PR G48V/L90M): 1 ± 0.34 µM | EC50 ([1]; Human immunodeficiency virus 1, read-out: Mean EC50 ± SD, Tenofovir-resistant, RT K65R): 4.29 ± 0.64 µM | EC50 [2]: 44.4 ± 7.21 µM | mean synergy volume ([3]; in combination with amprenavir): 101 ± 61 μM^2% | mean synergy volume ([3]; in combination with dolutegravir): 95.7 ± 44.3 μM^2% | mean synergy volume ([3]; in combination with enfuviritide): 80.8 ± 32.9 μM^2% | mean synergy volume ([3]; in combination with lopinavir): 108 ± 64.5 μM^2% | mean synergy volume ([3]; in combination with nelfinavir): 498 ± 288 μM^2% | mean synergy volume ([3]; in combination with ritonavir): 282 ± 111 μM^2% | EC50 (HIV-1 integrase): > 100 µM | RT (HIV strain 92US727; Passage 1, 3.25 μM): 216 cpm | TCID50/mL (HIV strain 92US727; Passage 1, 3.25 μM): 3.75 × 10^2 TCID50/mL | p24 (HIV strain 92US727; Passage 1, 3.25 μM): 816 pg/mL | RT (HIV strain 92US727; Passage 2, 3.25 μM): 730 cpm | TCID50/mL (HIV strain 92US727; Passage 2, 3.25 μM): 4.90 × 10^3 TCID50/mL | p24 (HIV strain 92US727; Passage 2, 3.25 μM): 2642 pg/mL | RT (HIV strain 92US727; Passage 3, 3.25 μM): 11,080 cpm | TCID50/mL (HIV strain 92US727; Passage 3, 3.25 μM): 2.17 × 10^4 TCID50/mL | p24 (HIV strain 92US727; Passage 3, 3.25 μM): 55,429 pg/mL | selection of resistant virus (HIV-1IIIB [4]): did not result in resistance | fold decrease in potency (HIV-1IIIB [5]; in the presence of 50% human AB serum): ~4.5 fold | fold decrease in potency (HIV-1IIIB [5]; in the presence of HSA (10 mg/mL)): 4.5 fold | EC50 ([6]; read-out: PBMC/HIV-1 EC50 ± SD, Multi-drug resistant AD. MDR): 10.6 ± 6.95 µM | EC50 ([6]; read-out: PBMC/HIV-1 EC50 ± SD, Multi-drug resistant MDR769): 3.5 ± 1.45 µM | EC50 ([6]; read-out: PBMC/HIV-1 EC50 ± SD, NNRTI-resistant A17R): 11.4 ± 8.47 µM | EC50 ([6]; read-out: PBMC/HIV-1 EC50 ± SD, NNRTI-resistant N119): 2.58 ± 2.52 µM | EC50 ([6]; read-out: PBMC/HIV-1 EC50 ± SD, PI-resistant 144-44): 9.78 ± 8.23 µM | EC50 ([6]; read-out: PBMC/HIV-1 EC50 ± SD, PI-resistant 1002-60): 2.04 ± 1.03 µM | EC50 ([6]; read-out: PBMC/HIV-1 EC50 ± SD, PI-resistant 1022-48): 0.98 ± 0.64 µM | EC50 ([6]; read-out: PBMC/HIV-1 EC50 ± SD, PI-resistant 1026-60): 2.67 ± 0.4 µM | EC50 ([6]; read-out: PBMC/HIV-1 EC50 ± SD, PI-resistant 1064-52): 3.06 ± 0.28 µM | EC50 ([6]; read-out: PBMC/HIV-1 EC50 ± SD, Wild Type 92US727): 3.32 ± 1.95 µM | CC50 (in vitro): > 231 µM | change in antiviral activity with serum protein additives [7]: no significant change in antiviral activity | EC50 (HIV-1 protease): > 100 µM | non-toxic up to high test concentration (MT-4 cells): > 100 µM | EC50 (SARS corona virus): ~20 µM | EC50 [8]: 83.3 ± 26.4 µM | inhibition of cytochrome P450 enzymes (cytochrome P450 enzymes): neither NS1040 nor MDH-1-38 had significant inhibitory activity | EC50 (wild type HIV-1 RT): > 100 µM

From publication PMC7113734 (Antiviral Research, 2016)
